Data published in paper PMC6125788 (Molecular pharmaceutics, 2018).

Experiments:
A375 cells [1] = assay: Phototoxicity and dark toxicity, Alamar Blue assay; type: cell-based, human; conditions: no irradiation, up to 1000 nM of IR700 equiv.
In short: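 A375 cells were incubated overnight at 37 °C with free IR700 or PEG-IR700 conjugates at increasing concentrations (IR700 equiv.). Cells were then washed with fresh medium and kept unirradiated, as dark controls for the 660 nm photo-irradiation arm. Viability was measured 24 h later by Alamar Blue (4 h, fluorescence Ex 540/Em 590 nm); N = 4.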

A375 cells [2] = assay: Cellular uptake by flow cytometry in A375 cells; type: cell-based, human; conditions: free cRGDfK 10 μM
In short: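 A375 cells grown in DMEM with 10% FBS and 1% penicillin/streptomycin at 37 °C, 5% CO2. Cells were exposed to untargeted or RGD-targeted PEG-IR700 conjugate for 4 h, with or without free cRGDfK (10 μM). They were then trypsinized to single cells, and cell-associated fluorescence was read by flow cytometry.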

Structure (SMILES)	cytotoxicity in dark (A375 cells [1])	effect of free peptide on uptake of RGD-8PEG-IR700 (A375 cells [2])
C[Si](C)(CCC[N+](CCCS(=O)(=O)[O-])(CCCS(=O)(=O)[O-])CCCS(=O)(=O)[O-])O[Si]1(O[Si](C)(C)CCC[N+](CCCS(=O)(=O)[O-])(CCCS(=O)(=O)[O-])CCCS(=O)(=O)[O-])n2c3c4ccccc4c2N=C2N=C(N=c4c5ccccc5c(n41)=NC1=NC(=N3)c3ccccc31)c1cccc(OCCCOC(=O)NCCCCCC(=O)ON3C(=O)CCC3=O)c12.[Na+].[Na+].[Na+].[Na+] (centres unmarked) [IR700, IRDye 700DX]	no dark toxicity	
N=C(N)NCCC[C@@H]1NC(=O)[C@H](CCCCN)NC(=O)[C@@H](Cc2ccccc2)NC(=O)[C@H](CC(=O)O)NC(=O)CNC1=O [cRGDfK]		dramatically reduce the uptake
